For 41 compounds, EC50, Activity and GI50 results are on record in ChEMBL document CHEMBL1143136 (J Med Chem, 2008).

The test system of assay [1] is HeLa. In words: Induction of mitotic arrest in human HeLa cells assessed as monoastral spindle formation after 24 hrs. In kind it is functional, cell-based.
For assay [2], the system named is HeLa. Put plainly: Cell cycle arrest in human HeLa cells assessed as accumulation at G2/M phase at 1 uM after 24 hrs. The format is functional. In a few lines:
(§1)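 HeLa cells grown in DMEM with 10% FBS at 37 °C, 5% CO2, in 60 mm dishes, exposed to drug for 24 h. Drugs were diluted in medium from 50 mM DMSO stocks. Cells were fixed in 90% methanol at −20 °C and stained with propidium iodide. Flow cytometry gave the percentage of cells with 4N DNA content (G2/M).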

For assay [3], the system named is HeLa. Put plainly: Cell cycle arrest in human HeLa cells assessed as accumulation at G2/M phase at 5 uM after 24 hrs. In kind it is functional. The method in brief:
as §1

Assay [4] relates to HeLa. Put plainly: Induction of mitotic arrest in human HeLa cells after 24 hrs. The format is functional, cell-based. The method in brief:
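A concentration series was given to HeLa cells for 24 h (DMEM, 10% FBS, 37 °C, 5% CO2). Cells were fixed in methanol at −20 °C, then stained with MPM-2 antibody/FITC secondary and propidium iodide. Two-dimensional flow cytometry followed.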

The test system of assay [5] is HeLa. In words: Induction of mitotic arrest in human HeLa cells at 1 uM assessed as MPM2 antibody positive cells after 24 hrs. The format is functional. The method in brief: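 HeLa cells (DMEM, 10% FBS, 37 °C, 5% CO2) were drug-treated for 24 h, then fixed in 90% methanol at −20 °C. They were labelled with MPM-2 mitotic phospho-epitope antibody plus FITC anti-mouse IgG, and with propidium iodide. Two-dimensional flow cytometry gave the percentage of 4N-arrested cells that were MPM2-positive.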

A further assay in a line: cells. The conditions noted are these: Homo sapiens, NCI60.

pEC50: −log10 of the molar value. Where a SMILES comes first, the peptide text is derived from it. The star is where a group is joined. Trt = c1ccc(C(c2ccccc2)(c2ccccc2)*)cc1

Regarding `NCCCSC(c1ccccc1)(c1ccccc1)c1ccccc1`, in the assay with HeLa [1], the pEC50 was under 5.30.
On the same count and under the same terms, under `CC(=O)N[C@@H](CSC1(c2ccccc2)c2ccccc2-c2ccccc21)C(=O)O` stands under 5.30; under `N[C@@H](CSC(c1ccccc1)(c1ccccc1)c1ccc(O)cc1)C(=O)O`, under 5.30.
Still for that read-out and setting: the same measure for `N[C@@H](COC(c1ccccc1)(c1ccccc1)c1ccccc1)C(=O)O`: under 5.30; for `N[C@@H](CSC1(c2ccccc2)c2ccccc2-c2ccccc21)C(=O)O`: under 5.30.
Same read-out and setting: the same measure for `N[C@@H](CSC1(c2ccc(F)cc2)c2ccccc2-c2ccccc21)C(=O)O`: under 5.30.
Turning to `Cc1ccc(C2(SC[C@H](N)C(=O)O)c3ccccc3-c3ccccc32)cc1`, the negative logarithm of the EC50 (pEC50) with HeLa [1] was under 5.30.
The same measure, in the same setting: under `COc1ccc(C(SC[C@H](N)C(=O)O)(c2ccccc2)c2ccc(OC)cc2)cc1` stands under 5.30.
In the case of `Cc1ccc(C(SC[C@H](N)C(=O)O)(c2ccccc2)c2ccc(C)cc2)cc1`, the negative-log EC50 (pEC50) in the assay on HeLa [1] was 6.28; with HeLa [4], 6.00. Further, the Activity with HeLa [2] is recorded as 50.8%; with HeLa [3], 70.9%.
As to `N[C@@H](CSC(c1ccccc1)(c1ccccc1)c1ccccc1)C(=O)NCC(=O)O`, the pEC50 in the assay on HeLa [1] is under 5.30.
Take `N[C@@H](CSC(c1ccccc1)(c1ccccc1)c1ccc2c(c1)OCO2)C(=O)O`: the pEC50 in the assay with HeLa [1] was 5.86. The Activity in the assay with HeLa [2] is given as 24.3%; with HeLa [3], 68%.
In the case of `N[C@@H](CSC(c1ccccc1)(c1ccccc1)c1ccc2ccccc2c1)C(=O)O`, the pEC50 was 6.48 in the assay with HeLa [1] and 6.22 in the assay on HeLa [4]. In addition, the Activity with HeLa [2] is reported as 68.1%; in the assay with HeLa [5], 79.9%.
In the same order, the values of `COc1ccc(C(SC[C@H](N)C(=O)O)(c2ccccc2)c2ccccc2)cc1` are 6.70, 6.52, 69% and 81.6%.
On to `N[C@@H](CSC(c1ccccc1)(c1ccccc1)c1ccc(CO)cc1)C(=O)O`, for which the pEC50 with HeLa [1] was under 5.30.
Turning to `COC(=O)[C@H](CC(C)C)NC(=O)[C@@H](N)CSC(c1ccccc1)(c1ccccc1)c1ccccc1` (H-Cys(Trt)-Leu-OMe), the negative logarithm of the EC50 (pEC50) with HeLa [1] is 5.30.
Turning to `COC(=O)[C@@H](NC(=O)[C@@H](N)CSC(c1ccccc1)(c1ccccc1)c1ccccc1)C(C)C` (H-Cys(Trt)-Val-OMe), the pEC50 in the assay with HeLa [1] was 5.46. The Activity with HeLa [3] was 21.8%.
Regarding `COC(=O)[C@@H](N)CSC(c1ccccc1)(c1ccccc1)c1ccccc1`, in the assay with HeLa [1], the pEC50 is 5.97. Besides, the Activity was 20.2% in the assay with HeLa [2] and 72.4% in the assay with HeLa [3].
As for `N[C@@H](CSC(c1ccccc1)c1ccccc1)C(=O)O`, the negative-log EC50 (pEC50) in the assay with HeLa [1] is under 5.30.
On to `N[C@@H](CSC(c1ccccc1)(c1ccc(-c2ccccc2)cc1)c1ccc(-c2ccccc2)cc1)C(=O)O`, for which, in the assay with HeLa [1], the negative-log EC50 (pEC50) was under 5.30.
As to `N[C@@H](CSC(c1ccccc1)(c1ccccc1)c1ccc(Cl)cc1)C(=O)O`, the pEC50 in the assay with HeLa [1] is 6.29; in the assay on HeLa [4] it was 6.18. Further, the figures for the Activity in the assay with HeLa [2] and in the assay on HeLa [3] were 48.5% and 74.7%, respectively.
For the compound `CC(NC(=O)[C@@H](N)CSC(c1ccccc1)(c1ccccc1)c1ccccc1)C(=O)O` (some centres undefined), in the assay with HeLa [1], the negative logarithm of the EC50 (pEC50) is under 5.30.
Still for that read-out and setting: under `N[C@@H](CSC(c1ccccc1)(c1ccccc1)c1cccc2ccccc12)C(=O)O` stands under 5.30.
As to `N[C@@H](CSC(c1ccccc1)(c1ccccc1)c1ccccc1)C(=O)OC(c1ccccc1)c1ccccc1`, the pEC50 in the assay on HeLa [1] is under 5.30.
For `CCC(SC[C@H](N)C(=O)O)(c1ccccc1)c1ccccc1`, the negative logarithm of the EC50 (pEC50) in the assay with HeLa [1] is under 5.30.
Take `N[C@@H](CSC(c1ccccc1)(c1ccccc1)C1CCCCC1)C(=O)O`: in the assay on HeLa [1], the pEC50 is 5.73. In addition, the Activity with HeLa [2] was determined as 19.9%; in the assay on HeLa [3], 55.2%.
For the compound `N[C@@H](CSC(c1ccccc1)(c1ccccc1)c1ccccc1)C(=O)N[C@@H](CSC(c1ccccc1)(c1ccccc1)c1ccccc1)C(=O)O` (H-Cys(Trt)-Cys(Trt)-OH), in the assay on HeLa [1], the negative-log EC50 (pEC50) was under 5.30.
In the case of `N[C@@H](CSC(c1ccccc1)(c1ccccc1)c1ccc(F)cc1)C(=O)O`, the pEC50 with HeLa [1] was 5.81. Further, the values for the Activity in the assay on HeLa [2] and with HeLa [3] were 24% and 68.8%, respectively.
`N[C@@H](CSC(c1ccccc1)(c1ccccc1)c1ccc(Br)cc1)C(=O)O`: the pEC50 with HeLa [1] was 6.51; with HeLa [4], 6.35. For the same compound, the results for the Activity in the assay with HeLa [2] and in the assay with HeLa [5] were 68.7% and 77.4%, respectively.
As for `CC(SC[C@H](N)C(=O)O)(c1ccccc1)c1ccccc1`, in the assay with HeLa [1], the pEC50 is under 5.30.
For `N[C@@H](CSC1(c2cccc3ccccc23)c2ccccc2-c2ccccc21)C(=O)O`, the pEC50 with HeLa [1] is under 5.30.
Still for that read-out and setting: the same measure for `N[C@@H](CSC1(c2ccc(Cl)cc2)c2ccccc2-c2ccccc21)C(=O)O`: under 5.30; for `NCCCCSC(c1ccccc1)(c1ccccc1)c1ccccc1`: under 5.30.
Regarding `CC(C)C(SC[C@H](N)C(=O)O)(c1ccccc1)c1ccccc1`, the negative-log EC50 (pEC50) in the assay with HeLa [1] was 5.97. Besides, the Activity in the assay on HeLa [2] turned out to be 22.6%; in the assay with HeLa [3] it was 59.1%.
In the same order, the values of `NCCSC(c1ccccc1)(c1ccccc1)c1ccccc1` are 5.97, 21.1% and 65.8%.
Take `CCCCC(SC[C@H](N)C(=O)O)(c1ccccc1)c1ccccc1`: the pEC50 with HeLa [1] is 5.85. The Activity is 19.1% in the assay with HeLa [2] and 71.1% in the assay with HeLa [3].
For the compound `N[C@@H](CSC(c1ccccc1)(c1ccc(CO)cc1)c1ccc(CO)cc1)C(=O)O`, the negative-log EC50 (pEC50) with HeLa [1] was under 5.30.
In the case of `Cc1ccc(C(SC[C@H](N)C(=O)O)(c2ccc(C)cc2)c2ccc(C)cc2)cc1`, the pEC50 with HeLa [1] is 5.51. Moreover, the Activity with HeLa [3] is 34.1%.
As to `O=C(O)C(CSC(c1ccccc1)(c1ccccc1)c1ccccc1)/N=C/c1cccs1` (centres undefined), the negative-log EC50 (pEC50) with HeLa [1] was under 5.30.
As for `Cc1ccc(C(SC[C@H](N)C(=O)O)(c2ccccc2)c2ccccc2)cc1`, the pEC50 is 6.68 with HeLa [1] and 6.48 in the assay with HeLa [4]. The Activity is recorded as 71% in the assay with HeLa [2] and 84.1% with HeLa [5].
On to `N[C@@H](CSC(c1ccccc1)(c1ccccc1)c1ccccc1)C(=O)O` [S-TRITYL-L-CYSTEINE], for which the figures for the negative-log EC50 (pEC50) with HeLa [1] and with HeLa [4] were 6.15 and 5.77, respectively. Besides, the figures for the Activity in the assay with HeLa [2] and in the assay on HeLa [3] were 23.1% and 75.8%, respectively. Besides, the 50% growth inhibitory concentration (GI50) in “cells” was determined as 1.31 µM.
On to `CC(C)(SC(c1ccccc1)(c1ccccc1)c1ccccc1)C(N)C(=O)O` (centres undefined), for which the negative-log EC50 (pEC50) in the assay on HeLa [1] was under 5.30.

As usually defined, the pEC50 is the EC50 on a negative log10 scale, so that one unit is a factor of ten. A word on the GI50: it is the concentration that inhibits growth by half. A low value points to more potent growth inhibition.
